Experimental data from paper PMC7797077 (Nucleic Acids Research, 2020).
Each block holds one molecule with its values, some of them ahead of it. Where no end group is shown, it is not given here. The star is where a group is joined. Bz = O=C(c1ccccc1)*

What was measured:
[1] = tested on: histone Kbz and Kac in mouse intestinal epithelial cells; experiment: NaBz water feeding in mice, western blot of histone Kbz and Kac; assay type: in vivo, C57BL/6N mice; conditions: ten days of NaBz water feeding at 10, 20 and 50 mM
Summary of the method: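 SPF-housed mice drank NaBz water for 10 days. Intestinal tissue was shaken at 200 rpm, 37°C, 20 min in HBSS (no Ca²⁺/Mg²⁺) with 10 mM HEPES, 5 mM EDTA, 1 mM DTT and 3% FBS. Released epithelial cells were pelleted at 1500 rpm, 4°C. Total histones were kit-extracted and BCA-quantified, then run on SDS-PAGE and PVDF. Primary antibodies overnight at 4°C; HRP secondary 1:5,000; ECL. Histone H4 served as loading control; duplicate mice.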

[2] = tested on: nuclear Kbz in HEK 293T and HCT116 cells; experiment: Immunofluorescence staining of Kbz after NaBz treatment; assay type: cell-based, human; conditions: 10 mM NaBz, 24 h
Summary of the method: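 Cells were fixed in 4% formaldehyde for 20 min at RT, permeabilized on ice with 0.5% Triton X-100 for 10 min, and blocked in 3% BSA for 1 h. Anti-pan Kbz (1:500) was applied overnight at 4°C, then Alexa Fluor 594 anti-mouse (1:1000) for 1 h. Mounted with DAPI; confocal imaging.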

[3] = tested on: histone Kbz in HEK 293T, HeLa, HCT116 and HepG2 cells; experiment: Western blot of core histone Kbz levels after NaBz treatment; assay type: cell-based, human; conditions: 24-h treatment with NaBz at various concentrations
[4] = target: AF9 YEATS domain (2-138) (human) (UniProt P42568); experiment: ITC
[5] = target: YEATS2 YEATS domain (201-332) S230F (human) (UniProt Q9ULM3); experiment: ITC
[6] = target: YEATS2 YEATS domain (201-332) (human) (UniProt Q9ULM3); experiment: ITC
[7] = target: T1, AF9 YEATS domain (2-138) F28S (human, UniProt P42568 2-138, F28S); experiment: ITC
T1 sequence (looked up): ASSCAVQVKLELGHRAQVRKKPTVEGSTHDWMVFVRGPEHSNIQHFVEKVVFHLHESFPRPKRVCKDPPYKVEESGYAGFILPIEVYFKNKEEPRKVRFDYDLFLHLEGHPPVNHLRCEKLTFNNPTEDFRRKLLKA

Chain of YEATS2 YEATS domain (201-332) S230F (human) (Q9ULM3 201-332 S230F): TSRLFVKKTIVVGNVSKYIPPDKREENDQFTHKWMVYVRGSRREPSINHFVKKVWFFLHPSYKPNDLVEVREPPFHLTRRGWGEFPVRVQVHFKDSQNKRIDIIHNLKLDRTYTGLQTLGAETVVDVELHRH
Chain of YEATS2 YEATS domain (201-332) (human) (Q9ULM3 201-332): as the sequence (Q9ULM3 201-332 S230F) above, with F30S counted along it

Molecule: O=C([O-])c1ccccc1.[Na+] [NaBz, Sodium benzoate]
- pan Kac level of histone in mouse intestinal epithelial cells [1]: not stimulated
- histone Kbz signal in mouse intestinal epithelial cells ([1]; two mice per concentration): clearly boosted
- nuclear Kbz signals (immunofluorescence) [2]: lightened up
- signals of histone Kbz (pan Kbz western blot) [3]: upregulated in a dose-dependent manner

Molecule: histone H3_(2-16)K9bz peptide (from UniProt P68431 3-17)
- Kd [4]: 5.97 µM

Second part, the molecule after the results:

- dH [5]: -6.8 kcal/mol
- Kd [6]: 21.6 µM
Molecule: histone H3_(15-39)K27bz peptide (from UniProt P68431 16-40)

- fold binding enhancement over WT AF9 YEATS [7]: ~1.6 fold
Molecule: RTKQTARK(Bz)STGGKAP (peptide, UniProt P68431 3-17, looked up) [histone H3_(2-16)K9bz peptide]
